Laboratory results as given in ChEMBL document CHEMBL4346686, “Discovery and biological evaluation of novel androgen receptor antagonist for castration-resistant prostate cancer” (Eur J Med Chem, 2019).

Experiments:
[1] = Antiproliferative activity against human LNCaP-AR cells assessed as reduction in cell viability incubated for 6 days by CCK8 assay; format: functional, cell-based; settings: 144 h
Method in brief: (§1)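 Cells seeded (2×10^4 per well for VCaP, 1–3×10^3 for the others) and compound added after 24 h as a 9-point, 3-fold serial dilution. Exposure 6 days, then CCK-8 for 1–4 h and absorbance at 450 nm. IC50 from curve fit, mean of at least two independent experiments run in duplicate.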

[2] = system: VCaP; test: Antiproliferative activity against human VCaP cells assessed as reduction in cell viability incubated for 6 days by CCK8 assay; format: functional, cell-based; settings: 144 h; method in brief: as §1
[3] = system: CWR22R; test: Antiproliferative activity against human 22Rv1 cells assessed as reduction in cell viability incubated for 6 days by CCK8 assay; format: functional, cell-based; settings: 22Rv1, 144 h; method in brief: as §1
[4] = molecular target: T1, Androgen receptor (Homo sapiens, UniProt P10275); format: cell-based, LNCaP
T1 sequence (P10275 whole entry): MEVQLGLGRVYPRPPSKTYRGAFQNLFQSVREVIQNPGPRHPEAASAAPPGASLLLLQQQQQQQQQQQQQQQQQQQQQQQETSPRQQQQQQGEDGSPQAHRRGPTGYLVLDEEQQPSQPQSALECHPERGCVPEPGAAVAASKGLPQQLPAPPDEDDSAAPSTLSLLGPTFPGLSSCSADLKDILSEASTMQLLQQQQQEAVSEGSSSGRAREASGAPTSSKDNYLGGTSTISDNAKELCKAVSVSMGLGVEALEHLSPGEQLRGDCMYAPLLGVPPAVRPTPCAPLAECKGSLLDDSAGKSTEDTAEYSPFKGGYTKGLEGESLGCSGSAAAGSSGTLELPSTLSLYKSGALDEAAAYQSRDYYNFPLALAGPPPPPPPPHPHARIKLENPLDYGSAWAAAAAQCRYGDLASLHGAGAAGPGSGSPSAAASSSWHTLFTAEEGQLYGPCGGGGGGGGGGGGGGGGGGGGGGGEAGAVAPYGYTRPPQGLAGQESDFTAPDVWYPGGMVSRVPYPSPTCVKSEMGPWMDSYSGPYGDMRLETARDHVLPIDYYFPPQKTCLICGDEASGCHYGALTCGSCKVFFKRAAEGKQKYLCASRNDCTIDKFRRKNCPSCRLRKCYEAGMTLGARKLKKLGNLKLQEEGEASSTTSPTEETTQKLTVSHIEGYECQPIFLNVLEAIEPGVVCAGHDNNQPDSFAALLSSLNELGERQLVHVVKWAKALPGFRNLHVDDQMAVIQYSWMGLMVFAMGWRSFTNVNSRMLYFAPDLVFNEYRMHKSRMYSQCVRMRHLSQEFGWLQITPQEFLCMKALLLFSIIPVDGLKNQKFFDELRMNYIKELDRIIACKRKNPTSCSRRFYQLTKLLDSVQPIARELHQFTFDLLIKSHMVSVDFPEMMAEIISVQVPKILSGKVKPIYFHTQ

[5] = molecular target: T2, Androgen receptor (Homo sapiens) (UniProt P10275); test: Potency index, ratio of IC50 for enzalutamide to IC50 for compound for competitive displacement of [3H]R1881 from human AR expressed in LNCaP cells incubated for 24 hrs by scintillation counting method based radioligand competitive binding assay; format: cell-based
T2 sequence (whole entry): T1 sequence (P10275 whole entry)

[6] = molecular target: T3, Steroid 17-alpha-hydroxylase/17,20 lyase (Homo sapiens, UniProt P05093); test: Inhibition of C-myc/DDK tagged human CYP17A1 expressed in HEK293T cells assessed as reduction in formation of 17-OHP at 10 uM incubated for 30 mins by LC-MS/MS analysis; format: cell-based; settings: 0.5 h, 10 µM
T3 sequence (P05093 whole entry): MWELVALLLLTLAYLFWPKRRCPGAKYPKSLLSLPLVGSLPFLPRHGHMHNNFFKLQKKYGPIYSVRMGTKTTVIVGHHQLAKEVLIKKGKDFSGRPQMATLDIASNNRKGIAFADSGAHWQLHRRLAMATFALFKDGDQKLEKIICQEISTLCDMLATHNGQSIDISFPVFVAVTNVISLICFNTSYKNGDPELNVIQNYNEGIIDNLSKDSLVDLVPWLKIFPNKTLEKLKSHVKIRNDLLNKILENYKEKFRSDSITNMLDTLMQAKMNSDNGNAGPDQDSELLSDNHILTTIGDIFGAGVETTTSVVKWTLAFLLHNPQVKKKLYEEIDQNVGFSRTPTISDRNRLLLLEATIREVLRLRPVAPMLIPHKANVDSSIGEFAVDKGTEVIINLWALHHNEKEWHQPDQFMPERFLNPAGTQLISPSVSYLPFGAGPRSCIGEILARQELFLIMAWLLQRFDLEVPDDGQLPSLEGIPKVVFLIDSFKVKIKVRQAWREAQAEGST
Method in brief: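 CYP17A1 activity measured as 17α-hydroxyprogesterone formation in 50 mM Tris pH 7.4, 5 mM MgCl2. Incubation 30 min at 37 °C, quenched with 20% trichloroacetic acid; product quantified by LC-MS/MS. Mean ± SD, n = 2.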

[7] = Cmax in Sprague-Dawley rat at 30 mg/kg, po measured at 0.5 hrs by LC-MS/MS analysis; format: ADME, organism-based; set-up: dose 30 mg/kg, route oral; settings: in vivo
Method in brief: (§2)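 Male SD rats (N = 3), single oral 30 mg/kg in PEG200/DMA (9:1, v/v). Blood from retrobulbar vein at 0–24 h; heparinized plasma, protein precipitation with methanol, LC-MS/MS quantitation; parameters by non-compartmental analysis.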

[8] = Half life in Sprague-Dawley rat at 30 mg/kg, po measured upto 24 hrs by LC-MS/MS analysis; format: ADME, organism-based; settings: in vivo; method in brief: as §2
[9] = AUC (0 to t) in Sprague-Dawley rat at 30 mg/kg, po measured upto 24 hrs by LC-MS/MS analysis; format: ADME, organism-based; set-up: time < 24 hr, dose 30 mg/kg, route oral; settings: in vivo
[10] = system: VCaP; test: Antitumor activity against human VCaP cells xenografted in BALB/c nude mouse assessed as inhibition of tumor growth at 30 mg/kg, po qd administered for 40 days relative to control; format: functional; settings: Mus musculus, VCaP, po, 960 h; read-out: TGI
Method in brief: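 Male BALB/c nude mice, 5 weeks old, s.c. 1 × 10^7 VCaP cells in DMEM/Matrigel (1:1). Castrated under Nembutal at 150–200 mm3 and randomized (n = 8–10). Once tumors regrew to 200–350 mm3, oral 30 mg/kg qd for 40 days. TGI = [1 − (T − T0)/(C − C0)] × 100 from mean tumor volumes on first and last treatment days.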

[11] = Toxicity in BALB/c nude mouse xenografted with human VCaP cells assessed as weight loss at 30 mg/kg, po qd administered for 40 days relative to control; format: organism-based; settings: in vivo, 960 h
[12] = molecular target: T2, Androgen receptor (Homo sapiens); test: Antagonist activity at androgen receptor in human VCaP cells assessed as inhibition of R1881-induced PSA mRNA expression after 24 hrs by qRT-PCR analysis; format: cell-based
Method in brief: (§3)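 VCaP cells held 48 h in DMEM with 5% charcoal-stripped FBS, then 24 h with compound plus 0.2 nM R1881. TRIzol RNA extraction, cDNA synthesis, qRT-PCR for the target mRNA normalized to GAPDH; mean ± SD, n = 3.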

[13] = molecular target: T2, Androgen receptor (Homo sapiens); test: Antagonist activity at androgen receptor in human VCaP cells assessed as inhibition of R1881-induced FKBP5 mRNA expression after 24 hrs by qRT-PCR analysis; format: cell-based; method in brief: as §3

IC50 [2]: 700 nM
IC50 [4]: 641 nM
Ratio IC50 [5]: 8
inhibition (INH) [6]: Not Active
Cmax [7]: 2320 ng/mL
half-life [8]: 264 min
AUC(0-t) at 24 h [9]: 4040 ng·h/mL
Activity [12]: Dose-dependent effect
Activity [13]: Dose-dependent effect
SMILES: Cc1ccc(-c2c(C)noc2C)cc1Nc1ccc(C#N)c(Cl)c1
IC50 [1]: 430 nM
IC50 [3]: 3.5 µM
inhibition in vivo at 30 mg/kg [10]: 44.7%
Activity [11]: Non-Toxic
